Experiments:
MOLT-4 = experiment: Antiproliferative activity against Bcl-xl dependent human MOLT-4 cells assessed as reduction in cell viability by measuring effect concentration by CellTiter-Glo reagent based assay; format: functional
[1] = molecular target: Apoptosis regulator Bcl-2 (Homo sapiens, UniProt P10415); experiment: Binding affinity to Bcl-2 (unknown origin) assessed as dissociation constant incubated for 1 hrs by TR-FRET assay
[2] = molecular target: Induced myeloid leukemia cell differentiation protein Mcl-1 (Homo sapiens, UniProt Q07820); experiment: Binding affinity to MCL-1 (unknown origin) assessed as dissociation constant incubated for 1 hrs by TR-FRET assay
[3] = Toxicity in Sprague-Dawley rat assessed as inhibition of […] by measuring reduction in circulating platelets at 50 mg/kg, po administered daily for 5 days and measured on day 6 by microscopic analysis; format: organism-based; settings: in vivo, 144 h, time 6 day
Procedure, shortened: (§1)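 Male Sprague-Dawley rats, n = 10 per group: docetaxel 5 mg/kg i.v. once, or oral inhibitor daily for 5 days (30, 50 or 7 mg/kg depending on agent), alone or combined with docetaxel, against vehicles. Total neutrophil and platelet counts in blood collected on day 6; Tukey-Kramer test versus vehicle.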

Bcl-2-like protein 1 = Bcl-2-like protein 1 (Homo sapiens, UniProt Q07817); experiment: Binding affinity to Bcl-xl (unknown origin) assessed as dissociation constant incubated for 1 hrs by TR-FRET assay
[4] = Toxicity in Sprague-Dawley rat assessed as inhibition of granulopoiesis by measuring reduction in neutrophil count at 50 mg/kg, po administered daily for 5 days measured on day 6 in presence of docetaxel by microscopic analysis relative to control; format: organism-based; settings: in vivo, 144 h, time 6 day; procedure, shortened: as §1
Bcl-2-like protein 2 = molecular target: T1, Bcl-2-like protein 2 (Homo sapiens, UniProt Q92843); experiment: Binding affinity to BCL-W (unknown origin) assessed as dissociation constant incubated for 1 hrs by TR-FRET assay
T1 sequence (Q92843 whole entry): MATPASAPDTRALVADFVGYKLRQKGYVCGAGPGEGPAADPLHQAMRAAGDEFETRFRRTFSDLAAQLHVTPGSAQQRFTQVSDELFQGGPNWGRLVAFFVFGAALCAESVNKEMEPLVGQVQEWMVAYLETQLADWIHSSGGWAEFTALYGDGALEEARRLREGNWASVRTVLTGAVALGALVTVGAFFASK

[5] = Toxicity in Sprague-Dawley rat assessed as inhibition of granulopoiesis by measuring reduction in neutrophil count at 50 mg/kg, po administered daily for 5 days measured on day 6 by microscopic analysis relative to control; format: organism-based; parameters: scale not given: the % may be the effect or the level left; settings: in vivo, 144 h, time 6 day; procedure, shortened: as §1
[6] = Toxicity in Sprague-Dawley rat assessed as inhibition of granulopoiesis by measuring reduction in neutrophil count at 30 mg/kg, po administered daily for 5 days measured on day 6 by microscopic analysis relative to control; format: organism-based; parameters: scale not given: the % may be the effect or the level left; settings: in vivo, 144 h, time 6 day; procedure, shortened: as §1
[7] = Toxicity in Sprague-Dawley rat assessed as inhibition of granulopoiesis by measuring reduction in neutrophil count at 30 mg/kg, po administered daily for 5 days measured on day 6 in the presence of docetaxel by microscopic analysis relative to control; format: organism-based; settings: in vivo, 144 h, time 6 day; procedure, shortened: as §1
[8] = Toxicity in Sprague-Dawley rat assessed as inhibition of […] by measuring reduction in circulating platelets at 30 mg/kg, po administered daily for 5 days and measured on day 6 by microscopic analysis; format: organism-based; settings: in vivo, 144 h, time 6 day; procedure, shortened: as §1

Apoptosis regulator Bcl-2, sequence (P10415 whole entry): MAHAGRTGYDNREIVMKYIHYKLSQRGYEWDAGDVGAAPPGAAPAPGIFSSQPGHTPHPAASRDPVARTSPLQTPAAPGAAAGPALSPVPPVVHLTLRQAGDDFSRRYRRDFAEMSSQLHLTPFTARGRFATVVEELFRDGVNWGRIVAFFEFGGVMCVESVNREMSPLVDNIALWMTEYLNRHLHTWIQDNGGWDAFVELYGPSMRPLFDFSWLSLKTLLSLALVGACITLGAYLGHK
Bcl-2-like protein 1, sequence (Q07817 whole entry): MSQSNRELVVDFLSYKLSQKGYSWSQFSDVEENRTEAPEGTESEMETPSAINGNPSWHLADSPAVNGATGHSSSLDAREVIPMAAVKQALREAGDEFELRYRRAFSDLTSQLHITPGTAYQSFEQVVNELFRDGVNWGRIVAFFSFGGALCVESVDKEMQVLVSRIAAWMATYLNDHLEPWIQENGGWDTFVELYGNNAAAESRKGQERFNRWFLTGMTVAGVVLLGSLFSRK
Induced myeloid leukemia cell differentiation protein Mcl-1, sequence (Q07820 whole entry): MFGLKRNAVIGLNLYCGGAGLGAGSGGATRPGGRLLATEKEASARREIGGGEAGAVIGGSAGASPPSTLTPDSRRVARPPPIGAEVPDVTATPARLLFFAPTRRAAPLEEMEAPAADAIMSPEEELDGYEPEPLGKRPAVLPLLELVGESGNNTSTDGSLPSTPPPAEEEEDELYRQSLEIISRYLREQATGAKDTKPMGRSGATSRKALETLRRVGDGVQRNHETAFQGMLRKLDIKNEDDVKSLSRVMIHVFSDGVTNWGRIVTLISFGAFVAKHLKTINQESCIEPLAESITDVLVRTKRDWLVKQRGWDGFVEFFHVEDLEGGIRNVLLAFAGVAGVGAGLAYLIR

Row | SMILES | EC50 (MOLT-4) | Ki [1] | Ki [2] | Activity [3] | Ki (Bcl-2-like protein 1) | Activity [4] | Ki (Bcl-2-like protein 2) | Activity [5] | Activity [6] | Activity [7] | Activity [8]
1 | CO[C@H]1CC[C@H](CNc2ccc(S(=O)(=O)NC(=O)c3ccc(N4CCN(CC5=C(c6ccc(Cl)cc6)CC(C)(C)CC5)CC4)cc3Oc3cnc4[nH]ccc4c3)cc2[N+](=O)[O-])CC1 [A-1211212] | > 5000 nM | < 0.01 nM | > 444 nM | Non-Toxic | 14 nM | Toxic | 852 nM | 41% | – | – | –
2 | CC1(C)CCC(CN2CCN(c3ccc(C(=O)NS(=O)(=O)c4ccc(N[C@H](CCN5CCOCC5)CSc5ccccc5)c(S(=O)(=O)C(F)(F)Cl)c4)cc3)CC2)=C(c2ccc(Cl)cc2)C1 | 134 nM | 0.048 nM | > 3900 nM | – | 0.463 nM | – | 2 nM | – | 41% | Toxic | Toxic

Reference: ChEMBL document CHEMBL5705901, “Exploiting selective BCL-2 family inhibitors to dissect cell survival dependencies and define improved strategies for cancer therapy” (Sci Transl Med, 2015)
